Measurements from ChEMBL document CHEMBL5058577, “EUbOPEN Chemogenomics Library 2 (Multiplex)” (2022).

Test system: U2OS
Assay: Multiplex assay against U2OS
Assay type: toxicity, cell-based
Details: human
Procedure, shortened: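 Live cells were stained at seeding with Hoechst33342, BioTracker Green Microtubule Cytoskeleton Dye, MitoTracker Red and Annexin V Alexa Fluor 680. Following compound addition, they were imaged on a CQ1 microscope at 37°C and 5% CO2 and gated by CellPathfinder machine learning into Hoechst high-intensity objects or normal cells, with normal cells split into healthy, pyknosed or fragmented nuclei and pyknosed cells into mitotic or apoptotic. Tubulin, mitochondrial-mass and membrane-permeability phenotypes are per cents of healthy-nucleus cells.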

[1] = 12 h, 1 µM, compound concentration 1 uM, replicate 1
[2] = 12 h, 1 µM, compound concentration 1 uM, replicate 2
[3] = 12 h, 10 µM, compound concentration 10 uM, replicate 1
[4] = 12 h, 10 µM, compound concentration 10 uM, replicate 2
[5] = 24 h, 1 µM, compound concentration 1 uM, replicate 1
[6] = 24 h, 1 µM, compound concentration 1 uM, replicate 2
[7] = 24 h, 10 µM, compound concentration 10 uM, replicate 1
[8] = 24 h, 10 µM, compound concentration 10 uM, replicate 2
[9] = 48 h, 1 µM, compound concentration 1 uM, replicate 1
[10] = 48 h, 1 µM, compound concentration 1 uM, replicate 2
[11] = 48 h, 10 µM, compound concentration 10 uM, replicate 1
[12] = 48 h, 10 µM, compound concentration 10 uM, replicate 2

Structure (SMILES): Cl.NCCc1ccc(O)c(O)c1 [DOPAMINE HYDROCHLORIDE]
- Population Apoptotic (%) [1]: 100%
- Population Fragmented Nuclei (%) [1]: 23%
- Population Healthy Nuclei (%) [1]: 67%
- Population Hoechst High Intensity Objects (%) [1]: 3%
- Population Membrane Permeable-Phenotype (%) [1]: 5%
- Population Mitochondria Different-Phenotype (%) [1]: 1%
- Population Mitotic Cells (%) [1]: 0%
- Population Normal (%) [1]: 96%
- Population Pyknosed Nuclei (%) [1]: 9%
- Population Tubulin-Different-Phenotype (%) [1]: 2%
- Total Cell Count [1]: 237
- Population Apoptotic (%) [2]: 83%
- Population Fragmented Nuclei (%) [2]: 15%
- Population Healthy Nuclei (%) [2]: 72%
- Population Hoechst High Intensity Objects (%) [2]: 1%
- Population Membrane Permeable-Phenotype (%) [2]: 8%
- Population Mitochondria Different-Phenotype (%) [2]: 2%
- Population Mitotic Cells (%) [2]: 16%
- Population Normal (%) [2]: 98%
- Population Pyknosed Nuclei (%) [2]: 11%
- Population Tubulin-Different-Phenotype (%) [2]: 5%
- Total Cell Count [2]: 104
- Population Apoptotic (%) [3]: 80%
- Population Fragmented Nuclei (%) [3]: 21%
- Population Healthy Nuclei (%) [3]: 65%
- Population Hoechst High Intensity Objects (%) [3]: 3%
- Population Membrane Permeable-Phenotype (%) [3]: 2%
- Population Mitochondria Different-Phenotype (%) [3]: 1%
- Population Mitotic Cells (%) [3]: 20%
- Population Normal (%) [3]: 96%
- Population Pyknosed Nuclei (%) [3]: 12%
- Population Tubulin-Different-Phenotype (%) [3]: 1%
- Total Cell Count [3]: 204
- Population Apoptotic (%) [4]: 75%
- Population Fragmented Nuclei (%) [4]: 18%
- Population Healthy Nuclei (%) [4]: 76%
- Population Hoechst High Intensity Objects (%) [4]: 0%
- Population Membrane Permeable-Phenotype (%) [4]: 4%
- Population Mitotic Cells (%) [4]: 25%
- Population Normal (%) [4]: 100%
- Population Pyknosed Nuclei (%) [4]: 4%
- Total Cell Count [4]: 95
- Population Apoptotic (%) [5]: 90%
- Population Fragmented Nuclei (%) [5]: 18%
- Population Healthy Nuclei (%) [5]: 69%
- Population Hoechst High Intensity Objects (%) [5]: 4%
- Population Membrane Permeable-Phenotype (%) [5]: 7%
- Population Mitochondria Different-Phenotype (%) [5]: 2%
- Population Mitotic Cells (%) [5]: 10%
- Population Normal (%) [5]: 95%
- Population Pyknosed Nuclei (%) [5]: 11%
- Population Tubulin-Different-Phenotype (%) [5]: 5%
- Total Cell Count [5]: 263
- Population Apoptotic (%) [6]: 80%
- Population Fragmented Nuclei (%) [6]: 14%
- Population Healthy Nuclei (%) [6]: 77%
- Population Hoechst High Intensity Objects (%) [6]: 1%
- Population Membrane Permeable-Phenotype (%) [6]: 4%
- Population Mitochondria Different-Phenotype (%) [6]: 1%
- Population Mitotic Cells (%) [6]: 20%
- Population Normal (%) [6]: 98%
- Population Pyknosed Nuclei (%) [6]: 7%
- Population Tubulin-Different-Phenotype (%) [6]: 2%
- Total Cell Count [6]: 132
- Population Apoptotic (%) [7]: 92%
- Population Fragmented Nuclei (%) [7]: 18%
- Population Healthy Nuclei (%) [7]: 70%
- Population Hoechst High Intensity Objects (%) [7]: 2%
- Population Membrane Permeable-Phenotype (%) [7]: 4%
- Population Mitochondria Different-Phenotype (%) [7]: 0%
- Population Mitotic Cells (%) [7]: 8%
- Population Normal (%) [7]: 97%
- Population Pyknosed Nuclei (%) [7]: 10%
- Population Tubulin-Different-Phenotype (%) [7]: 1%
- Total Cell Count [7]: 245
- Population Apoptotic (%) [8]: 87%
- Population Fragmented Nuclei (%) [8]: 15%
- Population Healthy Nuclei (%) [8]: 77%
- Population Hoechst High Intensity Objects (%) [8]: 0%
- Population Membrane Permeable-Phenotype (%) [8]: 1%
- Population Mitotic Cells (%) [8]: 12%
- Population Normal (%) [8]: 99%
- Population Pyknosed Nuclei (%) [8]: 7%
- Total Cell Count [8]: 111
- Population Apoptotic (%) [9]: 90%
- Population Fragmented Nuclei (%) [9]: 17%
- Population Healthy Nuclei (%) [9]: 70%
- Population Hoechst High Intensity Objects (%) [9]: 2%
- Population Membrane Permeable-Phenotype (%) [9]: 5%
- Population Mitochondria Different-Phenotype (%) [9]: 3%
- Population Mitotic Cells (%) [9]: 9%
- Population Normal (%) [9]: 97%
- Population Pyknosed Nuclei (%) [9]: 11%
- Population Tubulin-Different-Phenotype (%) [9]: 4%
- Total Cell Count [9]: 363
- Population Apoptotic (%) [10]: 89%
- Population Fragmented Nuclei (%) [10]: 14%
- Population Healthy Nuclei (%) [10]: 73%
- Population Membrane Permeable-Phenotype (%) [10]: 7%
- Population Mitochondria Different-Phenotype (%) [10]: 4%
- Population Mitotic Cells (%) [10]: 10%
- Population Tubulin-Different-Phenotype (%) [10]: 3%
- Total Cell Count [10]: 172
- Population Apoptotic (%) [11]: 85%
- Population Fragmented Nuclei (%) [11]: 18%
- Population Healthy Nuclei (%) [11]: 66%
- Population Hoechst High Intensity Objects (%) [11]: 2%
- Population Membrane Permeable-Phenotype (%) [11]: 7%
- Population Mitochondria Different-Phenotype (%) [11]: 3%
- Population Mitotic Cells (%) [11]: 14%
- Population Normal (%) [11]: 97%
- Population Pyknosed Nuclei (%) [11]: 14%
- Population Tubulin-Different-Phenotype (%) [11]: 5%
- Total Cell Count [11]: 338
- Population Apoptotic (%) [12]: 100%
- Population Fragmented Nuclei (%) [12]: 14%
- Population Healthy Nuclei (%) [12]: 76%
- Population Hoechst High Intensity Objects (%) [12]: 1%
- Population Membrane Permeable-Phenotype (%) [12]: 2%
- Population Mitochondria Different-Phenotype (%) [12]: 2%
- Population Mitotic Cells (%) [12]: 0%
- Population Normal (%) [12]: 98%
- Population Pyknosed Nuclei (%) [12]: 8%
- Population Tubulin-Different-Phenotype (%) [12]: 2%
- Total Cell Count [12]: 179
